The target in assay [1] is T1, Glucagon-like peptide 1 receptor (Homo sapiens, UniProt P43220). In words: Displacement of [125I]-GLP1 from human GLP1 receptor expressed in BHK cells after 2 hrs in absence of human serum albumin. It is filed as cell-based.
Assay [2] addresses T1, Glucagon-like peptide 1 receptor. Put plainly: Agonist activity at human GLP1 receptor expressed in BHK cells after 3 hrs by CRE firefly luciferase reporter gene assay in absence of human serum albumin. Type of assay: functional, cell-based. For orientation: In a reporter assay the amount or activity of a reporter protein is the signal.
Assay [3] shares this target. In words: Displacement of [125I]-GLP1 from human GLP1 receptor expressed in BHK cells after 2 hrs in presence of 2% human serum albumin. Type of assay: cell-based. On the technique in general: In a radioligand displacement assay an active substance lowers the binding of a labelled ligand.
Assay [4] concerns Mus musculus. In words: Antihyperglycaemic activity in sc dosed db/db mouse assessed as reduction of blood glucose level by glucose oxidase method. Type of assay: functional, organism-based. The gist of the method: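 Male db/db mice (10–12 weeks old, blood glucose above 10 mM), group-housed, fed chow and acidified water ad libitum. Doses of 0.3–100 nmol/kg were given s.c. at 6 mL/kg in 50 mM phosphate with 0.05% Tween 80, pH 8. Tail-tip capillary blood glucose was measured by glucose oxidase at 0, 1, 2, 3, 6, 24 and 48 h. […] Values are mean ± SEM.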

Assay [5] concerns Mus musculus. In words: Antiobesity activity in sc dosed db/db mouse assessed as reduction of body weight. Type of assay: functional, organism-based.

T1 sequence (P43220 whole entry): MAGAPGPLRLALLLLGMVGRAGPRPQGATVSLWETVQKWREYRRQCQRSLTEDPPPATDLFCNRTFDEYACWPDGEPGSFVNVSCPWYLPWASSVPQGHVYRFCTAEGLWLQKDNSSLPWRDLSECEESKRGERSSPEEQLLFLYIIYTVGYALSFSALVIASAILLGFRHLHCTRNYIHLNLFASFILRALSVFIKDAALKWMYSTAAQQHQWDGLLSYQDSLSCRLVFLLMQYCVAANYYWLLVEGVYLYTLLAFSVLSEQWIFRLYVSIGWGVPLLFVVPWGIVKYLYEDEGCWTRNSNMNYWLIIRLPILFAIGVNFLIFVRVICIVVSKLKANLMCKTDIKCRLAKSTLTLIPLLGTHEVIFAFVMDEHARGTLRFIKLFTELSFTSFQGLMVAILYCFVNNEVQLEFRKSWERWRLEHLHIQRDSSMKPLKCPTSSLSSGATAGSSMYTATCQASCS

The IC50 is the concentration at which inhibition is half-maximal. The term EC50 denotes the concentration that produces a half-maximal response. A low value points to an effect from little substance. In the case of `CC[C@H](C)[C@H](NC(=O)[C@H](Cc1ccccc1)NC(=O)[C@H](CCC(=O)O)NC(=O)[C@H](CCCCNC(=O)COCCOCCNC(=O)COCCOCCNC(=O)CC[C@H](NC(=O)CCCCCCCCCCCCC(=O)O)C(=O)O)NC(=O)[C@H](C)NC(=O)[C@H](C)NC(=O)[C@H](CCC(N)=O)NC(=O)CNC(=O)[C@H](CCC(=O)O)NC(=O)[C@H](CC(C)C)NC(=O)[C@H](Cc1ccc(O)cc1)NC(=O)[C@H](CO)NC(=O)[C@H](CO)NC(=O)[C@@H](NC(=O)[C@H](CC(=O)O)NC(=O)[C@H](CO)NC(=O)[C@@H](NC(=O)[C@H](Cc1ccccc1)NC(=O)[C@@H](NC(=O)CNC(=O)[C@H](CCC(=O)O)NC(=O)C(C)(C)NC(=O)[C@@H](N)Cc1c[nH]cn1)[C@@H](C)O)[C@@H](C)O)C(C)C)C(=O)N[C@@H](C)C(=O)N[C@@H](Cc1c[nH]c2ccccc12)C(=O)N[C@@H](CC(C)C)C(=O)N[C@H](C(=O)N[C@@H](CCCNC(=N)N)C(=O)NCC(=O)N[C@@H](CCCNC(=N)N)C(=O)NCC(=O)O)C(C)C`, the IC50 was 2.65 nM in assay [1] and 8.87 nM in assay [3]. The molecule also registered an EC50 in assay [2] of 0.0157 nM.
For the molecule `CC[C@H](C)[C@H](NC(=O)[C@H](Cc1ccccc1)NC(=O)[C@H](CCC(=O)O)NC(=O)[C@H](CCCCNC(=O)CCCCCCCCCCCCCCCCC(=O)O)NC(=O)[C@H](C)NC(=O)[C@H](C)NC(=O)[C@H](CCC(N)=O)NC(=O)CNC(=O)[C@H](CCC(=O)O)NC(=O)[C@H](CC(C)C)NC(=O)[C@H](Cc1ccc(O)cc1)NC(=O)[C@H](CO)NC(=O)[C@H](CO)NC(=O)[C@@H](NC(=O)[C@H](CC(=O)O)NC(=O)[C@H](CO)NC(=O)[C@@H](NC(=O)[C@H](Cc1ccccc1)NC(=O)[C@@H](NC(=O)CNC(=O)[C@H](CCC(=O)O)NC(=O)C(C)(C)NC(=O)[C@@H](N)Cc1c[nH]cn1)[C@@H](C)O)[C@@H](C)O)C(C)C)C(=O)N[C@@H](C)C(=O)N[C@@H](Cc1c[nH]c2ccccc12)C(=O)N[C@@H](CC(C)C)C(=O)N[C@H](C(=O)N[C@@H](CCCNC(=N)N)C(=O)NCC(=O)N[C@@H](CCCNC(=N)N)C(=O)NCC(=O)O)C(C)C`, the IC50 came to 1.86 nM in assay [1] and 27 nM in assay [3]. The EC50 in assay [2] amounted to 0.269 nM.
In the same order, the values of `CC[C@H](C)[C@H](NC(=O)[C@H](Cc1ccccc1)NC(=O)[C@H](CCC(=O)O)NC(=O)[C@H](CCCCNC(=O)COCCOCCNC(=O)COCCOCCNC(=O)CCCCCCCCCCCCCCC(=O)O)NC(=O)[C@H](C)NC(=O)[C@H](C)NC(=O)[C@H](CCC(N)=O)NC(=O)CNC(=O)[C@H](CCC(=O)O)NC(=O)[C@H](CC(C)C)NC(=O)[C@H](Cc1ccc(O)cc1)NC(=O)[C@H](CO)NC(=O)[C@H](CO)NC(=O)[C@@H](NC(=O)[C@H](CC(=O)O)NC(=O)[C@H](CO)NC(=O)[C@@H](NC(=O)[C@H](Cc1ccccc1)NC(=O)[C@@H](NC(=O)CNC(=O)[C@H](CCC(=O)O)NC(=O)C(C)(C)NC(=O)[C@@H](N)Cc1c[nH]cn1)[C@@H](C)O)[C@@H](C)O)C(C)C)C(=O)N[C@@H](C)C(=O)N[C@@H](Cc1c[nH]c2ccccc12)C(=O)N[C@@H](CC(C)C)C(=O)N[C@H](C(=O)N[C@@H](CCCNC(=N)N)C(=O)NCC(=O)N[C@@H](CCCNC(=N)N)C(=O)NCC(=O)O)C(C)C` are 3.25 nM, 12.8 nM and 0.166 nM.
For `CC[C@H](C)[C@H](NC(=O)[C@H](Cc1ccccc1)NC(=O)[C@H](CCC(=O)O)NC(=O)[C@H](CCCCNC(=O)COCCOCCNC(=O)COCCOCCNC(=O)CC[C@H](NC(=O)CCCCCCCCCCCCCCC(=O)O)C(=O)O)NC(=O)[C@H](C)NC(=O)[C@H](C)NC(=O)[C@H](CCC(N)=O)NC(=O)CNC(=O)[C@H](CCC(=O)O)NC(=O)[C@H](CC(C)C)NC(=O)[C@H](Cc1ccc(O)cc1)NC(=O)[C@H](CO)NC(=O)[C@H](CO)NC(=O)[C@@H](NC(=O)[C@H](CC(=O)O)NC(=O)[C@H](CO)NC(=O)[C@@H](NC(=O)[C@H](Cc1ccccc1)NC(=O)[C@@H](NC(=O)CNC(=O)[C@H](CCC(=O)O)NC(=O)C(C)(C)NC(=O)[C@@H](N)Cc1c[nH]cn1)[C@@H](C)O)[C@@H](C)O)C(C)C)C(=O)N[C@@H](C)C(=O)N[C@@H](Cc1c[nH]c2ccccc12)C(=O)N[C@@H](CC(C)C)C(=O)N[C@H](C(=O)N[C@@H](CCCNC(=N)N)C(=O)NCC(=O)N[C@@H](CCCNC(=N)N)C(=O)NCC(=O)O)C(C)C`, in that order: 0.94 nM, 20.5 nM and 0.0086 nM.
In the same order, the values of `CC[C@H](C)[C@H](NC(=O)[C@H](Cc1ccccc1)NC(=O)[C@H](CCC(=O)O)NC(=O)[C@H](CCCCN)NC(=O)[C@H](C)NC(=O)[C@H](C)NC(=O)[C@H](CCC(N)=O)NC(=O)[C@H](CCCCNC(=O)COCCOCCNC(=O)COCCOCCNC(=O)CC[C@H](NC(=O)CCCCCCCCCCCCCCCCC(=O)O)C(=O)O)NC(=O)[C@H](CCC(=O)O)NC(=O)[C@H](CC(C)C)NC(=O)[C@H](Cc1ccc(O)cc1)NC(=O)[C@H](CO)NC(=O)[C@H](CO)NC(=O)[C@@H](NC(=O)[C@H](CC(=O)O)NC(=O)[C@H](CO)NC(=O)[C@@H](NC(=O)[C@H](Cc1ccccc1)NC(=O)[C@@H](NC(=O)CNC(=O)[C@H](CCC(=O)O)NC(=O)C(C)(C)NC(=O)[C@@H](N)Cc1c[nH]cn1)[C@@H](C)O)[C@@H](C)O)C(C)C)C(=O)N[C@@H](C)C(=O)N[C@@H](Cc1c[nH]c2ccccc12)C(=O)N[C@@H](CC(C)C)C(=O)N[C@H](C(=O)N[C@@H](CCCCN)C(=O)NCC(=O)N[C@@H](CCCNC(=N)N)C(=O)NCC(=O)O)C(C)C` are 0.06 nM, 17.7 nM and 0.0027 nM.
Consider `CC[C@H](C)[C@H](NC(=O)[C@H](Cc1ccccc1)NC(=O)[C@H](CCC(=O)O)NC(=O)[C@H](CCCCN)NC(=O)[C@H](C)NC(=O)[C@H](C)NC(=O)[C@H](CCC(N)=O)NC(=O)CNC(=O)[C@H](CCC(=O)O)NC(=O)[C@H](CC(C)C)NC(=O)[C@H](Cc1ccc(O)cc1)NC(=O)[C@H](CO)NC(=O)[C@H](CO)NC(=O)[C@H](CCCCNC(=O)COCCOCCNC(=O)COCCOCCNC(=O)CC[C@H](NC(=O)CCCCCCCCCCCCCCCCC(=O)O)C(=O)O)NC(=O)[C@H](CC(=O)O)NC(=O)[C@H](CO)NC(=O)[C@@H](NC(=O)[C@H](Cc1ccccc1)NC(=O)[C@@H](NC(=O)CNC(=O)[C@H](CCC(=O)O)NC(=O)C(C)(C)NC(=O)[C@@H](N)Cc1c[nH]cn1)[C@@H](C)O)[C@@H](C)O)C(=O)N[C@@H](C)C(=O)N[C@@H](Cc1c[nH]c2ccccc12)C(=O)N[C@@H](CC(C)C)C(=O)N[C@H](C(=O)N[C@@H](CCCCN)C(=O)NCC(=O)N[C@@H](CCCNC(=N)N)C(=O)NCC(=O)O)C(C)C`, for which the half-inhibitory concentration (IC50) worked out at 0.5 nM in assay [1] and 25.5 nM in assay [3]. In assay [2], this molecule came in with an EC50 of 0.0099 nM.
As to SEMAGLUTIDE, the Activity result with Mus musculus [4] and in the assay with Mus musculus [5] was “Dose-dependent effect” throughout.

The record behind these values is ChEMBL document CHEMBL3616405 (J Med Chem, 2015).
